In brackets after ≈: the same amount, converted by molar mass.
System: Mycolicibacterium smegmatis
Assay: Antimycobacterial activity against Mycobacterium smegmatis after 24 hrs by microplate alamar blue assay
Type: functional
How it was run: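 Alamar blue viability read-out in 96-well microplates, following an earlier described method; test materials dissolved in DMSO at an initial 0.4 mg/mL; kanamycin positive control at 0.1 mg/mL; M. smegmatis strain preincubated 48 h before incubation with test materials.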

SMILES	MIC
CC(=O)O[C@@]12[C@H](O)[C@@H](C)[C@@]3(O)[C@@H](C=C(CO)C[C@]4(O)C(=O)C(C)=C[C@@H]34)[C@@H]1C2(C)C	> 400 µg/mL
CC1(C)CCC[C@]2(C)[C@@H]1CC[C@@]13O[C@@H]1C1=C(CO)C(=O)OC1=C[C@@H]23	100 µg/mL (≈ 303 µM)
CC1=C2[C@@H](O)[C@@]3(O)CC[C@@H]4C(C)(C)CCC[C@@]4(C)[C@@H]3[C@@H](O)[C@H]2OC1=O	> 400 µg/mL
CC1=C2[C@@H](OC1=O)C(=O)[C@H]1[C@]3(C)CCCC(C)(C)[C@H]3CC[C@@]1(O)[C@H]2O	300 µg/mL (≈ 861 µM)
CC(=O)O[C@@]12C[C@@H](C)[C@@]3(O)[C@@H](C=C(CO[C@@H]4O[C@H](CO)[C@@H](OC(=O)c5cc(O)c(O)c(O)c5)[C@H](O)[C@H]4O)C[C@]4(O)C(=O)C(C)=C[C@@H]34)[C@@H]1C2(C)C	> 400 µg/mL
CC(=O)O[C@@]12C[C@@H](C)[C@@]3(O)[C@@H](C=C(C=O)C[C@]4(O)C(=O)C(C)=C[C@@H]34)[C@@H]1C2(C)C	> 400 µg/mL
CC(=O)O[C@@]12C[C@@H](C)[C@@]3(O)[C@@H](C=C(C(=O)O)C[C@]4(O)C(=O)C(C)=C[C@@H]34)[C@@H]1C2(C)C	> 400 µg/mL
CC(=O)O[C@@]12C[C@@H](C)[C@@]3(O)[C@@H](C=C(CO[C@@H]4O[C@H](CO)[C@@H](O)[C@H](O)[C@H]4O)C[C@]4(O)C(=O)C(C)=C[C@@H]34)[C@@H]1C2(C)C [FISCHEROSIDES A]	> 400 µg/mL
CC(=O)O[C@@]12C[C@@H](C)[C@@]3(O)[C@@H](C=C(CO)C[C@]4(O)C(=O)C(C)=C[C@@H]34)[C@@H]1C2(C)C [PROSTRATIN]	> 400 µg/mL

Results, then the compound that gave them:

MIC	SMILES
> 400 µg/mL	CC1=C2C(=C[C@H]3[C@]4(C)CCCC(C)(C)[C@H]4CC[C@]34O[C@H]24)OC1=O
1.5 µg/mL (≈ 4.33 µM)	CC1(C)CCC[C@]2(C)[C@@H]1CC[C@@]13O[C@@H]1C1=C(CO)C(=O)O[C@]14O[C@@H]4[C@@H]23
> 400 µg/mL	CC(=O)O[C@@]12C[C@@H](C)[C@@]3(O)[C@@H](C=C(CO[C@@H]4O[C@H](CO)[C@@H](O)[C@H](OC(=O)c5cc(O)c(O)c(O)c5)[C@H]4O)C[C@]4(O)C(=O)C(C)=C[C@@H]34)[C@@H]1C2(C)C
> 400 µg/mL	CC(=O)O[C@@]12C[C@](C)(O)[C@H]3[C@@H](C=C(CO)C[C@]4(O)C(=O)C(C)=C[C@@H]34)[C@@H]1C2(C)C
> 400 µg/mL	CC1(C)C(=O)CC[C@]2(C)[C@@H]1C[C@H](O)C1=CC3=C(CO)C(=O)O[C@@H]3[C@@H](O)[C@H]12
400 µg/mL (≈ 1150 µM)	CC1=C2C=C3[C@@H](O)C[C@@H]4C(C)(C)CCC[C@@]4(C)[C@@H]3[C@@H](O)[C@@]2(O)OC1=O
200 µg/mL (≈ 574 µM)	CC1(C)CCC[C@]2(C)[C@@H]1CCC1=CC3=C(CO)C(=O)O[C@]3(O)[C@H](O)[C@H]12
> 400 µg/mL	CC1=C[C@H]2[C@@]3(O)[C@H](C)CC(=O)[C@@H](C(C)C)[C@@H]3C=C(CO)C[C@]2(O)C1=O
> 400 µg/mL	CC1(C)CCC[C@]2(C)[C@@H]1CC[C@]1(O)[C@H](O)C3=C(CO)C(=O)OC3=C[C@@H]21
> 400 µg/mL	CC1(C)CCC[C@]2(C)[C@@H]1C[C@H](O)C1=CC3=C(CO)C(=O)O[C@]3(O)[C@H](O)[C@H]12
> 400 µg/mL	CC1(C)C(=O)CC[C@]2(C)[C@@H]1CCC1=CC3=C(CO)C(=O)O[C@@H]3[C@@H](O)[C@H]12
10 µg/mL (≈ 20.6 µM)	NC[C@H]1O[C@H](O[C@H]2[C@H](O)[C@@H](O[C@H]3O[C@H](CO)[C@@H](O)[C@H](N)[C@H]3O)[C@H](N)C[C@@H]2N)[C@H](O)[C@@H](O)[C@@H]1O [KANAMYCIN]

— ChEMBL document CHEMBL4118025, “ent-Abietane and Tigliane Diterpenoids from the Roots of Euphorbia fischeriana and Their Inhibitory Effects against Mycobacterium smegmatis” (2017)
